Inhibition data for 1 compound are collected here from ChEMBL document CHEMBL4422635, “Structure-Based Discovery of a Subtype-Selective Inhibitor Targeting a Transient Receptor Potential Vanilloid Channel” (J Med Chem, 2019).

Common to all, as to type: cell-based
Experiment [1] concerns the target Transient receptor potential cation channel subfamily V member 1 (Mus musculus) (UniProt Q704Y3). In words: Antagonist activity at mouse TRPV1 expressed in HEK293T cells assessed as inhibition of 2-APB evoked currents at 3 to 10 uM -60 mV holding potential by whole-cell patch clamp assay. The gist of the method:
(§1)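 Whole-cell voltage clamp of transiently transfected HEK293T cells co-expressing GFP, recorded 36-96 h post-transfection. Hold -60 mV; pipettes 3-7 MΩ. Bath 165 mM NaCl, 10 mM HEPES pH 7.3; pipette 140 mM KCl, 10 mM HEPES pH 7.3. Room temperature (~25 °C). IC50 from Hill fits of I/I0, the current ratio after vs before inhibitor; mean ± SEM.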

Experiment [2] concerns T1, Transient receptor potential cation channel subfamily V member 2 (Mus musculus), Q9WTR1 [F467S].
T1 sequence (whole entry): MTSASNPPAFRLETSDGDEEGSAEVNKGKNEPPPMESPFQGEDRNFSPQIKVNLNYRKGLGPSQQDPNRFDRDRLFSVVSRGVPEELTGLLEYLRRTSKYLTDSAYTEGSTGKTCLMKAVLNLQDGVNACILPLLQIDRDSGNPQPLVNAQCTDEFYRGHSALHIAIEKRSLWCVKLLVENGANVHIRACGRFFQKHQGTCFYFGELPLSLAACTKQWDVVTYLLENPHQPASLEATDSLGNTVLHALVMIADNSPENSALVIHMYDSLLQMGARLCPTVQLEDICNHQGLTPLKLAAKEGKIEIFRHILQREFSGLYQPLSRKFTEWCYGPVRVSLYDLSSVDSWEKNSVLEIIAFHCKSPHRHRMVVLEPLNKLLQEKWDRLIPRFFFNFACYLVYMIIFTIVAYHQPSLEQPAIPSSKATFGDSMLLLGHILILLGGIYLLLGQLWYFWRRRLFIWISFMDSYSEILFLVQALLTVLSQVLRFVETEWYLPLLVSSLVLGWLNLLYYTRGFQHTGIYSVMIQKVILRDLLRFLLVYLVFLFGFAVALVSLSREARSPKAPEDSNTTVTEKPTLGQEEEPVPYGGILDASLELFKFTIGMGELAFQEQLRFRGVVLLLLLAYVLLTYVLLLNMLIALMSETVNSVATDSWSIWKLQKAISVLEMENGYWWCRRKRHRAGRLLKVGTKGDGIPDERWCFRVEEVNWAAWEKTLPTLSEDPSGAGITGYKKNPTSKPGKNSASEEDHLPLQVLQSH
Description: Antagonist activity at mouse TRPV2 F467S mutant expressed in HEK293T cells assessed as inhibition of 2-APB evoked currents at 0.3 to 3 uM by whole-cell patch clamp assay. The gist of the method: as §1

For experiment [3], the target named is T2, Transient receptor potential cation channel subfamily V member 2 (Mus musculus) (UniProt Q9WTR1).
T2 sequence (whole entry): T1 sequence (whole entry) with S467F
Description: Antagonist activity at mouse TRPV2 expressed in HEK293T cells assessed as inhibition of 2-APB evoked currents at -60 mV holding potential by whole-cell patch clamp assay. The gist of the method: as §1

In experiment [4] the test system is Transient receptor potential cation channel subfamily V member 1 (Mus musculus), Q704Y3 [T551L]. Description: Antagonist activity at mouse TRPV1 T551L mutant expressed in HEK293T cells assessed as inhibition of 2-APB evoked currents at > 1 uM at -60 mV holding potential by whole-cell patch clamp assay. Put shortly:
as §1
(The patch-clamp technique gives a direct electrical read-out from membranes.)

Experiment [5] concerns Transient receptor potential cation channel subfamily V member 1 (Mus musculus), Q704Y3 [S513F]. Description: Antagonist activity at mouse TRPV1 S513F mutant expressed in HEK293T cells assessed as inhibition of 2-APB evoked currents at 0.3 to 10 uM at -60 mV holding potential by whole-cell patch clamp assay. Put shortly:
as §1

Experiment [6] has as its system T3, Transient receptor potential cation channel subfamily V member 2 (Mus musculus), Q9WTR1 [F467A].
T3 sequence (whole entry): T1 sequence (whole entry) with S467A
In words: Antagonist activity at mouse TRPV2 F467A mutant expressed in HEK293T cells assessed as inhibition of 2-APB evoked currents at -60 mV holding potential by whole-cell patch clamp assay. The gist of the method:
as §1

Where a chain is given by its changes, count along the chain named. The source made the active and inactive calls. The calls are words filed in the database; no cut-off is given here.

Transient receptor potential cation channel subfamily V member 1 (Mus musculus), Q704Y3 [S513F], sequence (Q704Y3 whole entry S513F): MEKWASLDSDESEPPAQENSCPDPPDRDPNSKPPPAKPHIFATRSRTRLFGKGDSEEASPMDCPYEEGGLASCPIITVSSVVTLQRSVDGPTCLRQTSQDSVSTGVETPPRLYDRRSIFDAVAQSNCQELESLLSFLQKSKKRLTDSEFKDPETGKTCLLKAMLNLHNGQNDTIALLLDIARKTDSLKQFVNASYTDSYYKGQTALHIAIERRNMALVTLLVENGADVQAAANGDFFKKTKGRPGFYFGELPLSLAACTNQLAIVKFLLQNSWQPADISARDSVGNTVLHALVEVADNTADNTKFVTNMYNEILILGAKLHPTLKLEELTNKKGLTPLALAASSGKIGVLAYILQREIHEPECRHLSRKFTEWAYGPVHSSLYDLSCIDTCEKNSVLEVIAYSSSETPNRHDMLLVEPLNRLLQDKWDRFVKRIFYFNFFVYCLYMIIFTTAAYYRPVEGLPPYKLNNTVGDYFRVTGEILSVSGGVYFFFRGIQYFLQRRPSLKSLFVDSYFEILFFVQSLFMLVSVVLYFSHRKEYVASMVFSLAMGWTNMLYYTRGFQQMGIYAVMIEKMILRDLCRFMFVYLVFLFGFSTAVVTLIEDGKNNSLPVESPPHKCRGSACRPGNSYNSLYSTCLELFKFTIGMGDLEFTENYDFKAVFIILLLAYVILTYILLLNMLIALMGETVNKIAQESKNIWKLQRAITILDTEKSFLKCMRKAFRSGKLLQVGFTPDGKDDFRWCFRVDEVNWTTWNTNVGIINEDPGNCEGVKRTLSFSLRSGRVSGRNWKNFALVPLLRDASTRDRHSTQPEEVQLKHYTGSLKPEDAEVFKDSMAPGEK
Transient receptor potential cation channel subfamily V member 1 (Mus musculus), sequence (Q704Y3 whole entry): as the sequence (Q704Y3 whole entry S513F) above, with F513S counted along it
Transient receptor potential cation channel subfamily V member 1 (Mus musculus), Q704Y3 [T551L], sequence (Q704Y3 whole entry T551L): as the sequence (Q704Y3 whole entry S513F) above, with F513S, T551L counted along it

With `CCCN(C)c1cc(C(F)(F)F)nc(SCCC(=O)NCc2ccco2)n1`, the inhibition entry in experiment [1], in experiment [2], in experiment [5] and in experiment [6] was “inactive” in each case. Besides, the inhibition result in experiment [3] is “Dose-dependent effect”. Moreover, the inhibition entry in experiment [4] is “Active”.
